Screens as filed in PubChem BioAssay.
This is a sample that favours compounds with a hit; in the whole collection about 2.8% have one here.
CAL PDZ FP-1: untagged CAL PDZ binding inhibitors, primary screen, biochemical, fluorescence polarization, HTS. purified CAL PDZ, TMR-peptide fluorescence polarization, 1 h. inhibition, % at 24.9 µM. 0.92% of 300,000 active. AID 602252, 2012;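 active = mean inhibition of at least 30% with at least half of replicates also reaching 30%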
SR-BI HDL uptake: inhibitors of SR-BI mediated HDL lipid uptake, primary screen, ldlA[mSR-BI] cells, fluorescence, single point; Scavenger receptor class B member 1 (Mus musculus), Q61009; ldlA[mSR-BI] CHO cells, DiI-HDL uptake fluorescence, 3 h; inhibition, % at 12.5 µM; 0.96% of 320,000 active;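 active = mean replicate inhibition of at least 70% and a set share of replicates each scoring 70 or more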
dFosB act: activators of delta FosB homodimer, primary screen, biochemical, fluorescence polarization, TAMRA-CDK5 oligo, single point; 0.99% of 340,000 active; AID 493131, 2011; Protein FosB (Mus musculus), P13346; activation, % at 25 µM; purified delta FosB; percent of positive-control signal above neutral wells;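 active = mean activation above about 17%, with every replicate also reaching it, limit read from the data, passing the limit was not always enough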
Target sequence (P13346 whole entry, looked up): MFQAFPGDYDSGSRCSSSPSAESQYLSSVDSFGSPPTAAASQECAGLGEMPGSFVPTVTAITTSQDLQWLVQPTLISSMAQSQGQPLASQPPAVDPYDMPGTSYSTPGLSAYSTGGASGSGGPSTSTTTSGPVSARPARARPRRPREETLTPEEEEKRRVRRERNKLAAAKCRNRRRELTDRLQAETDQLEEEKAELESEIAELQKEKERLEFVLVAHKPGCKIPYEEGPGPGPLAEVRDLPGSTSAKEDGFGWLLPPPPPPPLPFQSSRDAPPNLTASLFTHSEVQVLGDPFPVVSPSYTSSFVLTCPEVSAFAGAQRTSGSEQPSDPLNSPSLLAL
SR-BI DiI-HDL act: activators of SR-BI mediated DiI-HDL uptake, primary screen, ldlA[mSR-BI] CHO cells, DiI fluorescence | 3 h; 100 = double the neutral-control signal | activation, % at 12.5 µM | 0.096% of 320,000 active | AID 504775, 2011;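 active = mean replicate activation of at least 60% and every replicate at or above 60%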
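Material: SR-BI-overexpressing, LDLR-lacking CHO cells | Dosing: Single compound concentration, delivered by pin transfer | Probe or stimulus: Labelled HDL, 10 µg/mL | Signal: Bottom-read cell fluorescence after medium removal, ex 550/em 595 nm | Schedule: 3 h, 37 °C | Evaluation: HDL uptake via cellular fluorescence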
CAL PDZ FP-2: CAL PDZ peptide-binding inhibitors, primary screen, biochemical, fluorescence polarization, Cer-tagged CAL PDZ, HTS | inhibition, % at 20 µM | 0.02% of 330,000 active | Golgi-associated PDZ and coiled-coil motif-containing protein (Homo sapiens), Q9HD26 | purified CAL PDZ, TMR-peptide fluorescence polarization, 1 h;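 active = highest replicate inhibition of at least 40%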
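material = purified tagged CAL PDZ domain construct (CerCALP) | compound dosing = 20 µM, one dose | times = 1 h at RT | measured by = fluorescence polarization from S- and P-plane intensities, G-factor corrected | read-out = inhibition from polarization loss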
Each line names hits and unclear results; the compound was inactive in the other large screens.

CCCCN(Cc1cc2cccc(C)c2[nH]c1=O)S(C)(=O)=O	none
O=C(CN1CCN(C/C=C/c2ccccc2)CC1)NC(=O)NC1CCCCC1	CAL PDZ FP-1 72.2 (no result: CAL PDZ FP-2)
Cc1cccc2sc(NNC(=O)c3ccc(S(=O)(=O)N4CC(C)CC(C)C4)cc3)nc12 (centres undefined)	SR-BI HDL uptake 130.8
O=C(CN(c1ccccc1)S(=O)(=O)c1ccccc1[N+](=O)[O-])N1CCCC1	none (no result: SR-BI HDL uptake, SR-BI DiI-HDL act)
COc1ccc(NC(=O)c2cn(-c3ccccc3)nc2-c2cc3ccccc3o2)cc1	SR-BI HDL uptake 81
Nc1nc(Nc2cccc(F)c2)nc(NCc2ccco2)c1[N+](=O)[O-]	dFosB act 22.8 (no result: CAL PDZ FP-1)
O=C(C1COc2ccccc2O1)N1CCN(c2ccc([N+](=O)[O-])cc2)CC1 (centres undefined)	none
Cc1sc(NC(=O)/C=C/C(=O)O)c(C(N)=O)c1-c1ccc(C(C)(C)C)cc1	none
Cc1cc(N2CCN(C)CC2)nc2ccc(NC(=S)N3CCCCC3)cc12	none
COc1cccc(CN2CCC(C(=O)Nc3ccc(-c4cccc(C)c4)cc3)CC2)c1O	dFosB act 40
O=C(Nc1ccccc1)C1=C(c2ccccc2)S(=O)(=O)CCS1(=O)=O	CAL PDZ FP-1 34
COc1ccc(/C=C(\C#N)C(=O)NCC(c2ccc(F)cc2)N2CCOCC2)cc1 (centres undefined)	CAL PDZ FP-1 78
CC(c1ccccc1)n1c(N2CCNCC2)nc2c1c(=O)[nH]c(=O)n2C (centres undefined)	none
Cc1nn(-c2ccccc2)c(C)c1C(=O)OCC(=O)Nc1cccc(S(N)(=O)=O)c1	none (no result: CAL PDZ FP-1)
COc1ccc(/C=N/n2cnc3c([nH]c4ccc(F)cc43)c2=O)cc1CN1CCCC1	none (no result: SR-BI HDL uptake, SR-BI DiI-HDL act)
CCCCN1/C(=C/c2ccc3ccccc3[n+]2CC)Sc2ccccc21	dFosB act 27.5
O=C(c1cccc(-c2ccccc2F)c1)N1CC[C@@H](N2CCC(O)CC2)[C@H](O)C1	none
CN(C)c1ccc(S(=O)(=O)N2CCCCC2)cc1NC(=O)CN1C(=O)NC2(CCCC2)C1=O	none
CCOC(=O)c1c(C)[nH]c(C)c1S(=O)(=O)N(C)CC(=O)Nc1cccc(F)c1	CAL PDZ FP-1 34
Cc1ccc(NC(=O)C(C)OC(=O)CCC2CCCCC2)cc1 (centres undefined)	none
Nc1nc(NCC2CCCO2)nc(Nc2cccc(F)c2)c1[N+](=O)[O-] (centres undefined)	CAL PDZ FP-1 78.5
CCS(=O)(=O)Nc1ccc(-c2nnc(SCC(=O)OC)o2)cc1	none
Cc1cc(C)n2nc(SC(C)C(=O)Nc3ccccc3F)nc2n1 (centres undefined)	none
Cc1ccc(S(=O)(=O)N2CCOCC2)cc1NC(=O)COC(=O)c1ccc(Cl)nc1	none (no result: CAL PDZ FP-1)
Cc1cc(/C=C(\C#N)C(=O)O)c(C)n1-c1ccc(Br)cc1	CAL PDZ FP-1 active
O=C(c1cnn2c(C(F)F)cc(-c3ccccc3)nc12)N1CCN(Cc2ccc3c(c2)OCO3)CC1	SR-BI HDL uptake 78.2 (no result: SR-BI DiI-HDL act)
Cc1nc(-c2ccc(Cl)cc2)sc1C1(C)CC(c2cccc([N+](=O)[O-])c2)=NO1 (centres undefined)	none
CCCCOC(=O)c1ccc(Nc2ncnc3nc[nH]c23)cc1	none (no result: CAL PDZ FP-1)
Cn1nccc1-c1cc(Cl)cc(Cl)c1O	none
COc1ccc(Nc2nc(-c3cccs3)cs2)c(OC)c1	none
c1cc2ccc3ccc(-n4cnnn4)c4ccc(c1)c2c34	CAL PDZ FP-1 119, dFosB act 25 (no result: CAL PDZ FP-2)
CCN1CCN(C(=O)c2cnn3c(C(F)F)cc(-c4ccc(C)cc4)nc23)CC1	none
COc1ccc(NC(=O)CCn2c(=O)c3cccn3c3ccccc32)c(OC)c1	SR-BI HDL uptake 74.9
COc1ccc(NC(=O)NNC(=O)c2ccc3ccccc3c2O)cc1OC	SR-BI HDL uptake 115
